Source: PubChem
GASC1 inh = inhibitors of GASC-1 (KDM4C) histone demethylase, primary screen, biochemical, single concentration HTS; Lysine-specific demethylase 4C (Homo sapiens), Q9H3R0; inhibition, % at 12.5 µM; hit rate 0.15% among 96,000; GST-KDM4C 2-372, H3K9me3 peptide, LANCE TR-FRET;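 active = mean replicate inhibition above about 25%, with at least 55% of replicates also reaching it, limit read from the data, passing the limit was not always enough; inconclusive = only one of those two conditions met; inactive = neither condition met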
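Assay system: GST-GASC-1 enzyme fragment 2-372 | Amount: 10 nM enzyme | Medium: HEPES buffer, pH 7.5, plus ascorbate | Reagent: H3K9me3 peptide substrate, Fe(II), 2-oxoglutarate | Doses: Single-point compound screen | Incubation: 30 min demethylation and 1 h detection at room temperature | Measured by: LANCE TR-FRET, excitation 340 nm, emissions 618 and 671 nm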
Pf Dd2 growth = P. falciparum Dd2 growth inhibitors, primary screen, SYBR Green fluorescence, single dose replicates. activity change, % at 10 µM. hit rate 2.3% among 94,000. AID 1159554, 2015. 72 h; active compounds read low; in the data active = activity change below about -80%; inconclusive = no clear call, values can overlap the other calls
IDH1 R132H inh = inhibitors of IDH1 R132H reductase, primary screen, biochemical, plate reader, single point; Isocitrate dehydrogenase [NADP] cytoplasmic (Homo sapiens), O75874; diaphorase/resazurin fluorescence, 60 min; inhibition, % at 10 µM; hit rate 0.18% among 70,000; AID 624101, 2012; in the data active = inhibition above about 34%; inconclusive = no clear call, values can overlap the other calls; inactive = below about 11%;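 note: 0% = DMSO and 100% = no enzyme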
Target sequence (O75874 whole entry R132H): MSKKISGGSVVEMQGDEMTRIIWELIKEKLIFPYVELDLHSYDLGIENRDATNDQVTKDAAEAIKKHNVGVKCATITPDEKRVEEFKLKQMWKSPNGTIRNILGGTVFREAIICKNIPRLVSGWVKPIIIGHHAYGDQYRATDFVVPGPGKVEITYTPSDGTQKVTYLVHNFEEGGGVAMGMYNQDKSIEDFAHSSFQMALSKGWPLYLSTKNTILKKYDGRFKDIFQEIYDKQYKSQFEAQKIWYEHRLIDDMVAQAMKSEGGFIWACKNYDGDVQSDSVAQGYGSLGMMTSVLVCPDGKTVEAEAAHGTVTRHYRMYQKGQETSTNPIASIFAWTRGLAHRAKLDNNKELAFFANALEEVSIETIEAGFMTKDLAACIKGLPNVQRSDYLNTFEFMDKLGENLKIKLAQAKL
T cruzi growth-1 = T. cruzi intracellular proliferation inhibitors, primary screen, cell-based, beta-gal Tulahuen parasites, NIH3T3 host, luminescence; AID 624255, 2012; T. cruzi beta-gal in NIH3T3, GalScreen luminescence, 90 h; inhibition, % at 8.34 µM; hit rate 5.9% among 77,000;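 active = mean inhibition above about 93%, with at least 55% of replicates each passing it, limit read from the data, passing the limit was not always enough; inconclusive = only one of those two conditions holds; inactive = neither condition holds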
T cruzi growth-2 = T. cruzi intracellular proliferation inhibitors, confirmation, cell-based, NIH3T3 host, beta-gal parasite, luminescence, cherry-pick | shares compounds with T cruzi growth-1 | T. cruzi beta-gal in NIH3T3, GalScreen luminescence, 90 h | inhibition, % at 8.35 µM | hit rate 72% among 5,600;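 active = mean replicate inhibition above about 95% and at least 55% of replicates individually reaching it, limit read from the data; inconclusive = only one of the two criteria is met; inactive = neither criterion is met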
T cruzi growth-3 = inhibitors of intracellular T. cruzi replication, confirmation, NIH3T3 host cells, beta-gal parasites, cherry-pick, set 2; shares compounds with T cruzi growth-1; T. cruzi beta-gal in NIH3T3, GalScreen luminescence, 90 h; inhibition, % at 2.09 µM; hit rate 21% among 5,600;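 active = mean inhibition above about 95%, with at least 55% of replicates also reaching it, limit read from the data; inconclusive = meets just one of the two conditions; inactive = meets neither condition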;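 note: plate controls were neutral control median for no effect and positive control median for full effect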
3T3 cytotox = cytotoxicity in mouse NIH/3T3 fibroblasts, confirmation, cytotoxicity control for T. cruzi proliferation inhibitor project, cell-based, cherry-pick, single point; shares compounds with T cruzi growth-1; NIH/3T3 viability, CellTiter-Glo ATP luminescence, 90 h; cytotoxicity (signal decrease), % at 8.35 µM; hit rate 14% among 5,600; AID 651742, 2012;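 active = mean signal decrease across replicates above about 35% based on untreated-well scatter, with enough replicates individually passing, limit read from the data; inconclusive = no rule stated though some were filed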;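 note: 0% = median of neutral control wells and 100% = median of positive control wells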
NIH3T3 tox 2 = NIH/3T3 fibroblast cytotoxicity, confirmation, cytotoxicity control, cell-based, cherry-pick, single point, set 2; shares compounds with T cruzi growth-1; NIH/3T3 viability, CellTiter-Glo ATP luminescence, 90 h; inhibition, % at 24.9 µM; hit rate 56% among 5,600; AID 651744, 2012;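 active = mean loss of cell viability signal at or above a set limit, and enough replicates individually reaching it; inconclusive = meets only the mean limit or only the replicate share; inactive = meets neither condition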;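 note: 0% = median of neutral control wells and 100% = median of positive control wells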
An asterisk follows results filed as active; ? = inconclusive; · = not tested or not shown. Sampled rows, rich in hits. Any-hit rate of the full collection: about 5.8%.

SMILES	GASC1 inh	Pf Dd2 growth	IDH1 R132H inh	T cruzi growth-1	T cruzi growth-2	T cruzi growth-3	3T3 cytotox	NIH3T3 tox 2
CC(C)CC#Cc1ccc2c(c1)O[C@H](CN(C)C(=O)c1ccccc1)[C@H](C)CN([C@@H](C)CO)S2(=O)=O	-3	-54	0	118*	104*	98*	22	106*
CCn1nc(C(=O)O)c(=O)c2cc3c(cc21)OCO3	·	·	0	·	·	·	·	·
O=C(c1cccc(F)c1)N1CCCCN2[C@H](CO)[C@H](c3ccc(-c4cncnc4)cc3)[C@H]2C1	1	14	·	?	71	47	17	15
O=C(Nc1ccccc1F)N1CCCCN2[C@H](CO)[C@H](c3ccc(C4=CCCC4)cc3)[C@H]2C1	-1	-33	·	103*	92	68	14	103*
COc1cccc(S(=O)(=O)N(C)C[C@@H]2Oc3ncc(/C=C/c4ccccc4)cc3C(=O)N([C@H](C)CO)C[C@@H]2C)c1	-1	-58	0	106*	105*	73	?	77*
CCCC#Cc1ccc2c(c1)O[C@@H](CN(C)C(=O)c1ccncc1)[C@@H](C)CN([C@@H](C)CO)S2(=O)=O	1	-34	-1	108*	106*	90	-3	49*
C[C@@H]1CN([C@@H](C)CO)S(=O)(=O)c2ccc(C3=CCCCC3)cc2O[C@@H]1CN(C)S(=O)(=O)c1ccc(F)cc1	0	-34	·	120*	98*	84	24	75*
CNC[C@@H]1Oc2ncc(C#CCC3CCCC3)cc2C(=O)N([C@H](C)CO)C[C@H]1C	0	-52	-1	?	109*	?	-2	106*
Cc1noc(C)c1NC(=O)Nc1ccc2c(c1)CC(=O)N([C@@H](C)CO)C[C@H](C)[C@@H](CN(C)C)O2	1	7	0	·	·	·	·	·
CC(=O)N1CC[C@H]2[C@H](CO)Nc3ccc(C#Cc4ccccc4F)cc3[C@H]21	-3	-21	·	·	·	·	·	·
C[C@H]1CCCCO[C@H](CN(C)S(=O)(=O)c2ccc(F)cc2)[C@@H](C)CN([C@@H](C)CO)C(=O)c2cc(NC(=O)Nc3cccc4ccccc34)ccc2O1	-1	-76	-1	82	·	·	·	·
C[C@@H]1CN([C@@H](C)CO)S(=O)(=O)c2ccc(C#CCN(C)C)cc2O[C@H]1CN(C)Cc1cccnc1	1	-32	0	98*	108*	103*	14	43*
CCN1[C@@H]2c3ccc(C4=CCCCC4)c(=O)n3C[C@@H]2[C@@H](CO)[C@@H]1C(=O)OC	3	-1	·	97*	-6	-18	-23	3
C[C@@H]1CN([C@H](C)CO)C(=O)c2cccc(NC(=O)Nc3ccc(C(F)(F)F)cc3)c2O[C@@H]1CN(C)Cc1ccc(-c2ccccc2)cc1	-3	-38	0	?	110*	74	14	103*
C[C@@H]1CN([C@@H](C)CO)C(=O)c2cc(NC(=O)Nc3ccccc3)ccc2O[C@@H](C)CCCCO[C@@H]1CN(C)CC1CCCCC1	-1	-74	0	?	101*	39	3	104*
COC(=O)C[C@@H]1C[C@@H]2c3cc(N(C)C)ccc3O[C@@H]2[C@H](CO)O1	·	-1	-3	91	·	·	·	·
